Assay outcomes as filed in PubChem.
CendR NRP1 mod – modulators of CendR peptide binding to NRP-1, primary screen, biochemical, fluorescence polarization, uHTS. Neuropilin-1 (Homo sapiens), O14786. FAM-RPARPAR peptide binding to NRP-1. inhibition, % at 25 µM. hit rate 0.85% among 360,000;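 active = inhibition or corrected inhibition above about 18%, plus a signal ratio from 0.5 to 1.5, limit read from the data, passing the limit was not always enough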
Target sequence (O14786 whole entry, looked up): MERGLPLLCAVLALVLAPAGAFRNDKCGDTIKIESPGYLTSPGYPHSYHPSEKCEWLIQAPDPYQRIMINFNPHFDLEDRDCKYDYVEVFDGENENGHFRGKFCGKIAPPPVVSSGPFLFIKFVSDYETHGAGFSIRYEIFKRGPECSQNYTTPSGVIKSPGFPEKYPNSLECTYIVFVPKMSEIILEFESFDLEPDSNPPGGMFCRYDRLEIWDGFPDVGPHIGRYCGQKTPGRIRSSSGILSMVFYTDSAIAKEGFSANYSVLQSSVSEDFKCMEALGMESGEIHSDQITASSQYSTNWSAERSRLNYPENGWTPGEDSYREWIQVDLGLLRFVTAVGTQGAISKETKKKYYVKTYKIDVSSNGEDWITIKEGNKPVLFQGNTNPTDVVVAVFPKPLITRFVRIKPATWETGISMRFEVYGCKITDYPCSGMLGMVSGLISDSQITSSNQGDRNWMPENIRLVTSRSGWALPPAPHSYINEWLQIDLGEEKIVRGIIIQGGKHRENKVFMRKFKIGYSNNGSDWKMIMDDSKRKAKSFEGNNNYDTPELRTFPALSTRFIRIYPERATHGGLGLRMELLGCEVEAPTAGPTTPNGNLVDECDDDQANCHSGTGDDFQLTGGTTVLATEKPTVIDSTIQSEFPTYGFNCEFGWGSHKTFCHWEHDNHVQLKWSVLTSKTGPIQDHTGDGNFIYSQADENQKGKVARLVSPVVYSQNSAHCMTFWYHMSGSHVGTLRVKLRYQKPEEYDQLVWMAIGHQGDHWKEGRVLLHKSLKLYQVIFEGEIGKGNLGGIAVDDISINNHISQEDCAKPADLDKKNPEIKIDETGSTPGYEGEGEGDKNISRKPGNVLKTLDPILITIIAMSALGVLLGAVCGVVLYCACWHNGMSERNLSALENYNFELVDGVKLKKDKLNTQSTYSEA
MT1-MMP act inh – blockers of MT1-MMP proenzyme processing, primary screen, HT1080 RFP-PRO-GFP cells, GFP/RFP fluorescence; Matrix metalloproteinase-14 (Homo sapiens), P50281; GFP/RFP ratio fluorescence, overnight; percent of plate control window, DMSO zero; GFP/RFP ratio change, % at 20 µM; hit rate 0.061% among 360,000; AID 651647, 2012;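 active = GFP/RFP ratio change of at least 30% with cell ATP level not reduced by more than half and red fluorescence within 50% of control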
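Test system: HT1080 RFP-PRO-GFP cells; Benchmarks: DMSO and RFP-L50D-GFP cell wells; Timing: cells overnight before dosing, compound overnight, 37 °C, 5% CO2; Compound: one 20 µM compound dose with 1% DMSO; Read-out: GFP/RFP fluorescence ratio.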
SKN-1 block – suppressors of acrylamide-induced Pgst-4::GFP reporter in worms, primary screen, SKN-1 inhibitor project, whole organism, uHTS, GFP/RFP fluorescence ratio, strain VP596; inhibition, % at 21.8 µM; C. elegans VP596 Pgst-4::GFP/RFP ratio, 24 h; hit rate 0.49% among 360,000;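 active = interference check ratio from 0.5 to 1.5 plus GFP to RFP signal ratio inhibition reaching or exceeding a fixed threshold, cut at about 30% in these data, passing the limit was not always enough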
hiPSC survival – enhancers of single-cell hiPSC survival, primary screen, ATPlite luminescence; 100% = ROCK inhibitor wells, 0% = DMSO; survival enhancement, % at 20 µM; hit rate 0.044% among 360,000; AID 602274, 2012; in the data active = survival enhancement above about 18%;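 note: cells exposed to compounds for 16 hours before the ATP read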
Starred values were filed as active, the others as inactive. Only some compounds are listed: those with a hit (about 1.4% of all), similar ones and a draw of the others.

SMILES | CendR NRP1 mod | MT1-MMP act inh | SKN-1 block | hiPSC survival
CN(C)CCNCCCNc1c2ccccc2nc2cccc([N+](=O)[O-])c12 | 31* | -7 | 5 | -4
O=C(CN1CCN(Cc2ccc3c(c2)OCO3)CC1)N1CCc2[nH]c3ccc(F)cc3c2C1 | 34* | -2 | 12 | -1
CC1CCN(C(=O)C2CCC(=O)N(Cc3ccc(Cl)cc3)C2)CC1 (stereo not drawn) | 6 | 2 | 6 | 0
CCCCOC(=O)Nc1ccc(N2CCCCC2)cc1 | -24 | 6 | 46* | -1
OC[C@@H]1CN(CCc2ccccc2)C[C@H](n2cnc3c(N4CCOCC4)ncnc32)O1 | 6 | 3 | 6 | 6
CCOc1ccc(NC(=O)C2CCCN(S(=O)(=O)c3c(C)nn(C)c3C)C2)cc1 (stereo not drawn) | -23 | 4 | 34* | 0
Clc1ccccc1/C=C/c1nc(-c2cccnc2)no1 | -25 | -5 | 39* | 0
COC(=O)c1ccc(S(=O)(=O)N2CCCCCC2)cc1 | -6 | -2 | 35* | -2
CCc1c(C)nc2nc(SCc3ccccc3Cl)[nH]n2c1=O | -29 | 2 | 8 | 0
CCOc1ccc(Br)cc1S(=O)(=O)N1CCSC1 | 3 | -4 | 13 | 0
O=C(CN1C(=O)NC(Cc2ccccc2)C1=O)Nc1ccc(OC(F)(F)F)cc1 (stereo not drawn) | 34* | -4 | -11 | 1
CCc1ccccc1OCC(=O)Nc1cccc(S(=O)(=O)NC2=NCCCCC2)c1 | -11 | 6 | -5 | 0
O=C(/C=C/c1ccccc1)Nc1ccc(CN2CCOCC2)cc1 | 5 | 1 | 65* | 0
O=c1nc2ccccn2c2ccc(S(=O)(=O)N3CCCCC3)cc12 | 3 | 0 | -9 | 1
COC(=O)CCN1CCN(S(=O)(=O)c2cccc(Br)c2)CC1 | 6 | 2 | 7 | -1
COc1cccc(NC(=O)N2CCCC2C(=O)NCc2ccccc2)c1 (stereo not drawn) | 1 | 0 | -1 | 1
CC1CCCN(CCCNC(=O)CN2C(=O)COc3ccccc32)C1 (stereo not drawn) | 2 | 0 | -6 | 0
CN(C)c1ccc(CC(=O)N2CCCC(c3cc(C(=O)Nc4ccccc4)no3)C2)cc1 (stereo not drawn) | 4 | 0 | 8 | 2
CC1CN(C(=O)CNC(=O)COc2ccccc2)CC(C)O1 (stereo not drawn) | 2 | -1 | -12 | 1
Cc1cccc(Nc2nc(-c3ccc(F)cc3)cs2)n1 | 11 | -2 | 16 | 0
O=C(COc1ccccc1)Nc1ccc(-c2ccc(N3CCOCC3)nn2)cc1 | 22* | 6 | -1 | 0
Clc1c(-c2ccccc2)nnn1-c1ccccc1 | -5 | 0 | 36* | 1
CCC(C)[C@H](NC(=O)Nc1cccc(Cl)c1)C(=O)O (stereo partly drawn) | 20* | 9 | -14 | 0
COCCNS(=O)(=O)c1ccc2c3c(cccc13)C(=O)N2C | -19 | 4 | 9 | -1
COc1ccc(CN2CCCC(C(=O)N3CCCC3)C2)c(OC)c1OC (stereo not drawn) | -7 | 3 | -7 | -2
SMILES | CendR NRP1 mod | MT1-MMP act inh | SKN-1 block | hiPSC survival
O=C(CCn1c(=O)c2ccccc2n(CC(=O)NCCC2=CCCCC2)c1=O)NCc1ccco1 | 17 | 2 | 35* | 0
NC(=O)N1c2ccccc2CC(=O)c2ccccc21 | 35* | 4 | -12 | -2
COc1cccc(C(=O)NC2CCN(CC(=O)NCc3ccccc3OC)CC2)c1 | 34* | 5 | -17 | 11
O=C(OCc1ccccc1)N1C=CC2CC1c1c(Cl)cccc12 (stereo not drawn) | 6 | 2 | -7 | 2
COc1cc(CNc2ccc(C)c(C)c2)cc(OC)c1OC | 3 | -8 | 0 | 0
Clc1ccccc1OCc1nc(-c2ccc(Br)o2)no1 | -3 | 0 | 3 | 2
Cc1c(Cl)cccc1N=c1c([N+](=O)[O-])nn(-c2ccccc2)n1O | -7 | 6 | 52* | 6
Oc1cc(CNCc2ccccc2)c(O)cc1CNCc1ccccc1 | 28* | -17 | 31 | 0
COc1cc(C(=O)N2CCC3(CC2)NCCc2[nH]cnc23)cc(OC)c1OC | -3 | 1 | 16 | 0
CCCCn1c(-c2cccs2)nc2oc3ccccc3c(=O)c2c1=O | 20* | 1 | 1 | 0
CC1(C)C[C@H]2C3=CCC4[C@@]5(C)CC[C@H](O)[C@](C)(CO)C5CC[C@@]4(C)[C@]3(C)CC[C@@]2(C)[C@H](O)[C@@H]1O (stereo partly drawn) | -21 | 4 | 5 | -2
Cc1ccc(-c2cc(C(F)F)n3ncc(C(=O)N4CCN(c5cccc(C)c5C)CC4)c3n2)cc1 | 1 | -10 | 39* | -2
CCN1CCN(CC(=O)Nc2cccc(C)c2C)C(=O)C1=O | 21* | 2 | 3 | 0
CN(Cc1ccc(F)cc1)C(=O)c1cccc(OCc2ccccc2)c1 | 5 | -2 | 20 | 0
O=C(NCc1n[nH]c(=S)n1-c1ccc(F)cc1)c1ccc(S(=O)(=O)N2CCOCC2)cc1 | -2 | 8 | 38* | -4
N#C/C(=C\C=C\c1ccccc1)c1nc(-c2ccc3c(c2)OCO3)cs1 | 121 | -12 | 47* | 0
COc1ccc(C(=O)C2CC2c2ccc3c(c2)OCO3)cc1 (stereo not drawn) | 28* | -2 | -3 | 0
CCc1ccc(OCc2nnc(SCc3ccc(C(=O)O)cc3)o2)cc1 | 12 | 8 | 0 | 0
CCC1CCCCN1CCN1C(=O)C2C(C(=O)Nc3cccc(OC)c3)C3C=CC2(O3)C1C(=O)NC1CCCCC1 (stereo not drawn) | 13 | 2 | 5 | 0
N#Cc1c(-c2ccco2)nc(SCc2ccc(F)cc2)[nH]c1=O | -32 | -8 | -11 | 1
CCOC(=O)C1=C(N)Oc2cc(O)ccc2C1c1ccc(C)cc1 (stereo not drawn) | 5 | -6 | -1 | 0
CCN1CCN(C(=S)Nc2ccc(C(C)=O)cc2)CC1 | 11 | -6 | -7 | -1
CN1CCN(c2ccc(-c3cccc(NC(=O)COc4ccccc4)c3)nn2)CC1 | -2 | -9 | -1 | 0
O=C(/C=C/Nc1ccc(F)cc1Br)c1ccccc1 | 8 | 1 | 37* | -3
CCCN(CC(=O)Nc1cc(C)on1)CC(=O)Nc1ccc(F)c(F)c1F | 23* | 0 | -5 | -2
